Among the data in ChEMBL document CHEMBL3227955, “Studies on the mechanism of antiviral action of 1-(beta-D-ribofuranosyl)-1,2,4-triazole-3-carboxamide (ribavirin)” (J Med Chem, 1979) are inhibition, IC50 and Activity values, retold here.

Activity calls are given as the source filed them. The rule behind the calls is not given here.

For one assay, the species on record is Rattus norvegicus. The assay can be described thus: Inhibition of rat spleen IMP dehydrogenase using NAD and IMP at 200 uM up to 1 hr. Format: tissue-based. In short, it runs like this: (§1)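 Rat spleen IMP dehydrogenase was the 30–40% (NH4)2SO4 fraction, dialyzed, at 0.66 mg protein/mL. Buffer was 0.1 M phosphate pH 7.7 with 1 mM EDTA, 0.5 mM 2-mercaptoethanol and 0.2 mM each NAD and IMP, started with IMP. A340 change against a no-IMP blank was followed at 37 °C for up to 1 h. Activity was expressed relative to the no-inhibitor rate.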
Turning to `CO[C@H]1[C@@H](O)[C@H](n2cnc(C(N)=O)n2)O[C@@H]1COP(=O)(O)O`, the inhibition result is “inactive”.
Still for that read-out and setting: the same measure for `O=P(O)(O)OC[C@H]1O[C@@H](n2cncn2)[C@H](O)[C@@H]1O`: “inactive”; for `CO[C@@H]1[C@H](O)[C@@H](COP(=O)(O)O)O[C@H]1n1cnc(C(N)=O)n1`: “inactive”.

Molecular target in another assay: not listed separately
Description: Inhibition of rat spleen IMP dehydrogenase using NAD and IMP up to 1 hr. Format: tissue-based. The gist of the method:
as §1
Usually IC50 stands for the concentration that inhibits the measured activity by half. The low end stands for inhibition by little substance, the high end for a need for much substance. With `NC(=O)c1ncn([C@@H]2O[C@H](COP(=O)(O)O)[C@@H](O)[C@H]2O)n1` [RIBAVIRIN MONOPHOSPHATE], the midpoint of inhibition, the IC50, lay at 2 µM. This lies in the single-digit micromolar range.
On the same count and under the same terms, the value for `O=C(O)c1ncn([C@@H]2O[C@H](COP(=O)(O)O)[C@@H](O)[C@H]2O)n1` was 70 µM.

For a further assay, the species on record is Rattus norvegicus. Description: Activity at rat liver nucleoside kinase assessed as phosphorylation using [gamma-32P]-ATP after 10 to 20 mins. The gist of the method: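 Rat liver nucleoside kinase was the 55–90% (NH4)2SO4 fraction of the 144000g supernatant, dialyzed. The medium was 50 mM Tris-HCl pH 8.0, 5 μM MgCl2 (so in the source), 25 mM KCl, 1 mM [γ-32P]ATP, and pyruvate kinase with 2 mM phosphoenolpyruvate. Incubation was 10 or 20 min at 37 °C, stopped by 1 min at 100 °C. Liberated Pi was precipitated with added 0.1 mM K2HPO4.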
With `Nc1ncnc2c1ncn2[C@@H]1O[C@H](CO)[C@@H](O)[C@H]1O`, the result was Active.
Turning to `CO[C@H]1[C@@H](O)[C@H](n2cnc(C(N)=O)n2)O[C@@H]1CO`, the outcome was inactive.
Same read-out and setting: the same measure for `NC(=O)c1ncn([C@@H]2O[C@H](CO)[C@@H](O)[C@H]2O)n1`: “Active”; for `OC[C@H]1O[C@@H](n2cncn2)[C@H](O)[C@@H]1O`: “inactive”; for `O=C(O)c1ncn([C@@H]2O[C@H](CO)[C@@H](O)[C@H]2O)n1`: “inactive”.
As for `CO[C@@H]1[C@H](O)[C@@H](CO)O[C@H]1n1cnc(C(N)=O)n1`, the result was inactive.
